Data from ChEMBL document CHEMBL1817571, “Design and synthesis of new prostaglandin D₂ receptor antagonists” (Bioorg Med Chem, 2011).

How the values were obtained:
[1] = Half life in rat at 10 mg/kg, po; type: ADME, organism-based; parameters: dose 10 mg/kg, route oral; settings: in vivo
Procedure, shortened: (§1)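 Fasted male rats (n = 3) received 1 mg/kg iv or 10 mg/kg po. Jugular vein blood was drawn with a heparinized syringe at pre-dose and 2 (iv only), 5, 15 and 30 min, and 1, 2, 4, 6 and 8 h. Plasma was obtained by centrifugation at 4 °C and stored at −80 °C. AUC, Cmax, T1/2, Vss and CL came from the plasma concentration–time course. BA was derived from dose-normalized AUCpo/AUCiv.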

[2] = target: T1, Prostaglandin E2 receptor EP1 subtype (Mus musculus, UniProt P35375); assay: Displacement of [3H]PGE2 from mouse prostaglandin EP1 receptor expressed in CHO cells after 20 mins by liquid scintillation counting
T1 sequence (P35375 whole entry): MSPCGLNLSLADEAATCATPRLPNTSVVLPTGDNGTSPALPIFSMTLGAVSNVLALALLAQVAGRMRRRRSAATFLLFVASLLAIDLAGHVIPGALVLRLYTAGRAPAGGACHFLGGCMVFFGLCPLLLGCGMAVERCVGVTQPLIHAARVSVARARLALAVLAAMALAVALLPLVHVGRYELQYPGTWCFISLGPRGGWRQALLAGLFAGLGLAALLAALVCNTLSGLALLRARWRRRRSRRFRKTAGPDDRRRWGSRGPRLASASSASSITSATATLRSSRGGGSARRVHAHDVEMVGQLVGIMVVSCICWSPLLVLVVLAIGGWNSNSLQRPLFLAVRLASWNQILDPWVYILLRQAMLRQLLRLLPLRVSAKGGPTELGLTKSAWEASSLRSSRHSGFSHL

[3] = Volume of distribution at steady state in rat at 1 mg/kg, iv; type: ADME, organism-based; parameters: dose 1 mg/kg, route intravenous; settings: in vivo, read-out: Vdss; procedure, shortened: as §1
[4] = target: T2, Prostaglandin E2 receptor EP3 subtype (Mus musculus, UniProt P30557); assay: Displacement of [3H]PGE2 from mouse prostaglandin EP3alpha receptor expressed in CHO cells after 60 mins by liquid scintillation counting; type: cell-based
T2 sequence (P30557 whole entry): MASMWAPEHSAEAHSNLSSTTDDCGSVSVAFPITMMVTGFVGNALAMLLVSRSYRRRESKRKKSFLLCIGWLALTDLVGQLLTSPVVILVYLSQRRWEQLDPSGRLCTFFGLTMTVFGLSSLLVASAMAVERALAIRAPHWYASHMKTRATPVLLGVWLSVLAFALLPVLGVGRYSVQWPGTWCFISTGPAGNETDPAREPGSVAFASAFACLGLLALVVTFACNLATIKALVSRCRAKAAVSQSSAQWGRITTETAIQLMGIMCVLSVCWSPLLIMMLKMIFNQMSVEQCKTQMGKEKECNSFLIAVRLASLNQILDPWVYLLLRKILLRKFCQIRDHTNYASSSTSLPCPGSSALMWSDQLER
Procedure, shortened: (§2)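 Membranes came from CHO cells stably expressing mEP1, EP2, EP3 or EP4. They were incubated with 2.5 nM [3H]PGE2 and graded test concentrations in 10 mM KH2PO4–KOH (1 mM EDTA, 10 mM MgCl2, 100 mM NaCl, pH 6.0) at room temperature, 20 min for EP1 and 60 min for EP2–4. Reactions were filtered on GF/B, washed with ice-cold buffer, and counted by scintillation. IC50 came by regression, with Ki via Cheng–Prusoff.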

Prostacyclin receptor = Prostacyclin receptor (Homo sapiens, UniProt P43119); assay: Displacement of [3H]Iloprost from human prostanoid IP receptor expressed in CHO cells after 30 mins by liquid scintillation counting
[5] = Oral bioavailability in rat at 10 mg/kg; type: ADME, organism-based; settings: in vivo; procedure, shortened: as §1
[6] = Half life in rat at 1 mg/kg, iv; type: ADME, organism-based; parameters: dose 1 mg/kg, route intravenous; settings: in vivo; procedure, shortened: as §1
[7] = target: Prostaglandin E2 receptor EP2 subtype (Mus musculus, UniProt Q62053); assay: Displacement of [3H]PGE2 from mouse prostaglandin EP2 receptor expressed in CHO cells after 60 mins by liquid scintillation counting; type: cell-based; procedure, shortened: as §2
[8] = target: T3, Prostaglandin D2 receptor (Mus musculus, UniProt P70263); assay: Displacement of [3H]PGD2 from mouse prostanoid DP receptor expressed in CHO cells after 20 mins by liquid scintillation counting
T3 sequence (P70263 whole entry): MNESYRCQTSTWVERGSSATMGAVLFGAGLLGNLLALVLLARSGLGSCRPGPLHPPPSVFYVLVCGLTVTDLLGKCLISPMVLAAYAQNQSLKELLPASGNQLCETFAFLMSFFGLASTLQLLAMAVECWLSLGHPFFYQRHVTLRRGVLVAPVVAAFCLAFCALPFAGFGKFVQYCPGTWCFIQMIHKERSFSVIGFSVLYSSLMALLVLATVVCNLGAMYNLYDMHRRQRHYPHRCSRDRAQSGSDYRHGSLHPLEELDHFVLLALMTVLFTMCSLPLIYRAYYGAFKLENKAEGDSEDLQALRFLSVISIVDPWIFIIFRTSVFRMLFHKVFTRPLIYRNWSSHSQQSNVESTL

[9] = target: Prostaglandin E2 receptor EP4 subtype (Mus musculus, UniProt P32240); assay: Displacement of [3H]PGE2 from mouse prostaglandin EP4 receptor expressed in CHO cells after 60 mins by liquid scintillation counting; type: cell-based; procedure, shortened: as §2
[10] = AUClast in rat at 10 mg/kg, po; type: ADME, organism-based; parameters: dose 10 mg/kg, route oral, time 0 - last; settings: plasma; procedure, shortened: as §1
[11] = Cmax in rat at 10 mg/kg, po; type: ADME, organism-based; parameters: dose 10 mg/kg, route oral; settings: in vivo; procedure, shortened: as §1
[12] = target: T3, Prostaglandin D2 receptor; assay: Antagonist activity at mouse prostanoid DP receptor expressed in CHO cells assessed as inhibition of PGD2-induced intracellular cAMP production; type: functional, cell-based
Procedure, shortened: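 CHO-mDP cells were seeded at 1×10^5 cells/well and grown 2 days. They were preincubated about 10 min at 37 °C in MEM with 2 µM diclofenac, then about 10 min in MEM with 0.1% BSA, 1 mM IBMX and 2 µM diclofenac. Test compounds at various concentrations plus 10 nM PGD2 were then added for 10 min at 37 °C. Reactions were stopped with 10% TCA, extracted with tri-n-octylamine/chloroform, and cAMP was measured by EIA.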

[13] = AUClast in rat at 1 mg/kg, iv; type: ADME, organism-based; parameters: time 0 - last, dose 1 mg/kg, route intravenous; settings: plasma; procedure, shortened: as §1
[14] = Total clearance in rat at 1 mg/kg, iv; type: ADME, organism-based; parameters: dose 1 mg/kg, route intravenous; settings: in vivo; procedure, shortened: as §1
[15] = target: Prostaglandin F2-alpha receptor (Mus musculus, UniProt P43117); assay: Displacement of [3H]PGF2alpha from mouse prostanoid FP receptor expressed in CHO cells after 60 mins by liquid scintillation counting; type: cell-based
Procedure, shortened: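 CHO-mFP membranes were incubated with 2.5 nM [3H]PGF2α and varied test concentrations in 10 mM KH2PO4–KOH, 1 mM EDTA, 10 mM MgCl2, 100 mM NaCl, pH 6.0, for 60 min at room temperature. Samples were then filtered on GF/B, washed with ice-cold phosphate/NaCl buffer, and counted by scintillation. IC50 came from the regression curve, and Ki = IC50/(1+[L]/Kd).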

Thromboxane A2 receptor = target: T4, Thromboxane A2 receptor (Homo sapiens, UniProt P21731); assay: Displacement of [3H]-SQ29548 from human prostanoid TP receptor expressed in CHO cells after 30 mins by liquid scintillation counting
T4 sequence (P21731 whole entry): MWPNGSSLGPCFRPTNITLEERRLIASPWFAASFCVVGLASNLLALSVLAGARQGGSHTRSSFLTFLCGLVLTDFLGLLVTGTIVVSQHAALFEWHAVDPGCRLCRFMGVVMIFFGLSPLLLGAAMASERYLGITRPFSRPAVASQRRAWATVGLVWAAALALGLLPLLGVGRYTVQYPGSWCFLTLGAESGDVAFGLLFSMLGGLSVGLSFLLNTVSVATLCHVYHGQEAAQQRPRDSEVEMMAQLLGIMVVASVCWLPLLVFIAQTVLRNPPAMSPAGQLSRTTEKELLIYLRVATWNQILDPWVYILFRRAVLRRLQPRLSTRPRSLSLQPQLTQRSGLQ

Chain of Prostaglandin E2 receptor EP4 subtype (P32240 whole entry): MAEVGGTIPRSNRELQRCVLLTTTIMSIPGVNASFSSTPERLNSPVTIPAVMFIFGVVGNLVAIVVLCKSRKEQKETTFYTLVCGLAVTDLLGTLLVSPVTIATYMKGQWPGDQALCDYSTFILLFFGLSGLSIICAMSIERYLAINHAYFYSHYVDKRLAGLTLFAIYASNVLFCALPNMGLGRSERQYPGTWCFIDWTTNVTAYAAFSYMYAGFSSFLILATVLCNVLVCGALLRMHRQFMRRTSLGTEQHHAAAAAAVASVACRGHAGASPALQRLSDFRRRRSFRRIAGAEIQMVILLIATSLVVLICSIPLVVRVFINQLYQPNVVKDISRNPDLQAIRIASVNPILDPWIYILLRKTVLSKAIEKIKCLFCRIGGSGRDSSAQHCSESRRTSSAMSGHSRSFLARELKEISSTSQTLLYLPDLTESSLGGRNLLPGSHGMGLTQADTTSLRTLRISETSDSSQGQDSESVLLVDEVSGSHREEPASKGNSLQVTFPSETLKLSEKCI
Chain of Prostaglandin E2 receptor EP2 subtype (Q62053 whole entry): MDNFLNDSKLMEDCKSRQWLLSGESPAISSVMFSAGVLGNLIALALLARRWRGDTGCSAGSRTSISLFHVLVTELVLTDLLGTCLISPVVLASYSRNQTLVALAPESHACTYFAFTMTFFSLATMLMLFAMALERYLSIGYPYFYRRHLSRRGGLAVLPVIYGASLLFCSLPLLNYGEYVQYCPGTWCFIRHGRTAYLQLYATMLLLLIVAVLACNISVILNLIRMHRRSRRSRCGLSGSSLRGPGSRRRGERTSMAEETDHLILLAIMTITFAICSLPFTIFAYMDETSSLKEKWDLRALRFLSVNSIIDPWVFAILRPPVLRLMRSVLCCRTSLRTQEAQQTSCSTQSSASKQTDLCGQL
Chain of Prostacyclin receptor (P43119 whole entry): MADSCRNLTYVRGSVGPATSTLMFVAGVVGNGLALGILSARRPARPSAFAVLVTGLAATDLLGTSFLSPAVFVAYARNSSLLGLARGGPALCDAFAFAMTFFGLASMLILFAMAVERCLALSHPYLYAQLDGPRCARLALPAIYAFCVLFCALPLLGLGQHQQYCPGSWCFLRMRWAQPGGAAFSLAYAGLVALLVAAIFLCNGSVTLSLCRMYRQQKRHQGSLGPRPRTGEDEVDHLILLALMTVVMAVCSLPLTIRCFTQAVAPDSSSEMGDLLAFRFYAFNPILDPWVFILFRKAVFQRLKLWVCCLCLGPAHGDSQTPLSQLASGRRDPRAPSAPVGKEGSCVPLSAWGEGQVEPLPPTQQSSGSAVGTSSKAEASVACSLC
Chain of Prostaglandin F2-alpha receptor (P43117 whole entry): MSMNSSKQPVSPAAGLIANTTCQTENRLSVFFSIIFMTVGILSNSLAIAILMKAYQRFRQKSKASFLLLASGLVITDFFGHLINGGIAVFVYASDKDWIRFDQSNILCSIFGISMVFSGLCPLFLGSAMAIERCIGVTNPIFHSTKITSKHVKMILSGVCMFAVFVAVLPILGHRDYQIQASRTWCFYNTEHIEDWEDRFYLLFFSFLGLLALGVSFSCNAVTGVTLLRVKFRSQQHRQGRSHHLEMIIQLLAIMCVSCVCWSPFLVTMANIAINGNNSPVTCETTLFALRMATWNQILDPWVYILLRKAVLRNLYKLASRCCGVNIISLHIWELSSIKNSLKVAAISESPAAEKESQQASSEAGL

Cc1ccc(CC(=O)O)cc1NC(=O)c1ccc(OC[C@@H]2CN(C)c3ccccc3O2)cc1C
half-life [1]: 5.2 h | Ki [2]: > 10000 nM | Vd [3]: 0.61 L/kg | Ki [4]: > 10000 nM | Ki (Prostacyclin receptor): 2600 nM | bioavailability [5]: 62% | half-life [6]: 3.1 h | Ki [7]: 170 nM | Ki [8]: 31 nM | Ki [9]: > 10000 nM | AUC(0-t) [10]: 28800 ng·h/mL | Cmax [11]: 8700 ng/mL | IC50 [12]: 4.6 nM | AUC(0-t) [13]: 4600 ng·h/mL | clearance [14]: 3.3 mL/min/kg | Ki [15]: > 10000 nM | Ki (Thromboxane A2 receptor): > 10000 nM
